{"source": "ChEMBL document CHEMBL4513216", "about": "“Probing the Open Global Health Chemical Diversity Library for Multistage-Active Starting Points for Next-Generation Antimalarials” (ACS Infect Dis, 2020)", "assay": "Toxicity liver stage against HepG2, at 10uM", "assay_type": "cell-based", "parameters": "test concentration 10 uM, cell line HepG2-A16-CD81EGFP", "settings": "human, HepG2-A16-CD81EGFP cells; read-out: INHIBITION", "in_short": "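Uninfected HepG2-A16-CD81EGFP cells, 3 × 10^3 per well, 1536-well, plated on prespotted compound at 10 μM final, parasite-free screening media added to match infected plates; puromycin 10 μM positive, DMSO 0.5% negative; run in parallel with 48 h PbLuc assay at 37 °C, 5% CO2; viability by CellTiter-Glo luminescence, normalized to controls.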", "data": [{"smiles": "Cc1ccc(CNC(=O)C2c3c(ncn3C(C)C)CCN2S(C)(=O)=O)o1", "note": "(stereo not given)", "values": [{"measurement": "cytotoxicity at 10 µM", "result": -13.7, "unit": "%"}]}, {"smiles": "O=C(NC1CC1)c1nc2c(o1)CN(c1ncccn1)C2", "values": [{"measurement": "cytotoxicity at 10 µM", "result": 0.718, "unit": "%"}]}, {"smiles": "CCOCc1cncc2c1CCN(S(=O)(=O)c1ccccc1)C2", "values": [{"measurement": "cytotoxicity at 10 µM", "result": 14.6, "unit": "%"}]}, {"smiles": "CN1Cc2c(C(=O)N3CCOCC3)ncn2-c2ccccc2S1(=O)=O", "values": [{"measurement": "cytotoxicity at 10 µM", "result": -1.58, "unit": "%"}]}, {"smiles": "O=c1[nH]c2c(c(=O)n1C1CCCCC1)CCC2NCCc1ccccc1", "note": "(stereo not given)", "values": [{"measurement": "cytotoxicity at 10 µM", "result": -6.91, "unit": "%"}]}, {"smiles": "Cc1cc(C(=O)NCC(C)C)nn1C", "values": [{"measurement": "cytotoxicity at 10 µM", "result": -0.971, "unit": "%"}]}, {"smiles": "CCN1CCCC(O)(CNCc2ccncc2)C1", "note": "(stereo not given)", "values": [{"measurement": "cytotoxicity at 10 µM", "result": -2.93, "unit": "%"}]}, {"smiles": "CCOC(=O)c1cc(C(C)(O)CCC=C(C)C)on1", "note": "(stereo not given)", "values": [{"measurement": "cytotoxicity at 10 µM", "result": 2.3, "unit": "%"}]}, {"smiles": "O=C(NC1CCS(=O)(=O)C1)c1cc(Sc2ncccn2)ccn1", "note": "(stereo not given)", "values": [{"measurement": "cytotoxicity at 10 µM", "result": 12, "unit": "%"}]}, {"smiles": "Cc1csc(Nc2cc(C3CN(C(C)C)C3)nc(C)n2)n1", "values": [{"measurement": "cytotoxicity at 10 µM", "result": -7.56, "unit": "%"}]}, {"smiles": "O=C(NC1CCCN(c2ccccn2)C1)C1(c2ccccc2F)CC1", "note": "(stereo not given)", "values": [{"measurement": "cytotoxicity at 10 µM", "result": 7.79, "unit": "%"}]}, {"smiles": "CS(=O)(=O)N1CCCC(Cc2cnc(Br)cn2)CC1", "note": "(stereo not given)", "values": [{"measurement": "cytotoxicity at 10 µM", "result": -2.46, "unit": "%"}]}, {"smiles": "Cn1cc(C2CCCN2C(=O)c2cnc(-c3cccs3)s2)cn1", "note": "(stereo not given)", "values": [{"measurement": "cytotoxicity at 10 µM", "result": 4.99, "unit": "%"}]}, {"smiles": "COc1cc(CNC(C)c2nnc3n2CCC3)cc(OC)c1", "note": "(stereo not given)", "values": [{"measurement": "cytotoxicity at 10 µM", "result": -41.7, "unit": "%"}]}, {"smiles": "CCOCCCNC(=O)c1cccn1Cc1cccnc1", "values": [{"measurement": "cytotoxicity at 10 µM", "result": -43.8, "unit": "%"}]}, {"smiles": "Cc1cc(CN(CCO)Cc2cc(Br)ccc2F)no1", "values": [{"measurement": "cytotoxicity at 10 µM", "result": 3.46, "unit": "%"}]}, {"smiles": "Cc1nc(NC(=O)NCc2cccnc2NCCN(C)C)sc1C", "values": [{"measurement": "cytotoxicity at 10 µM", "result": 4.51, "unit": "%"}]}, {"smiles": "Clc1cc(Cl)cc(CN2CCC(NCc3cc[nH]n3)CC2)c1", "values": [{"measurement": "cytotoxicity at 10 µM", "result": 11.1, "unit": "%"}]}, {"smiles": "COCCCOc1ccc(C(=O)N(C)Cc2cccc(O)c2)cn1", "values": [{"measurement": "cytotoxicity at 10 µM", "result": -9.63, "unit": "%"}]}, {"smiles": "CCC(C)c1csc(NC(=O)c2sc(-c3nnc[nH]3)nc2C)n1", "note": "(stereo not given)", "values": [{"measurement": "cytotoxicity at 10 µM", "result": -35.5, "unit": "%"}]}, {"smiles": "Cc1noc(CCCC(=O)N2CSCC2C(=O)NCC2CC2)n1", "note": "(stereo not given)", "values": [{"measurement": "cytotoxicity at 10 µM", "result": -44.9, "unit": "%"}]}, {"smiles": "FC(F)(F)c1cc(C2CCCN(Cc3ccncc3)C2)n[nH]1", "note": "(stereo not given)", "values": [{"measurement": "cytotoxicity at 10 µM", "result": -52.8, "unit": "%"}]}, {"smiles": "CCN1CCN(C(=O)c2csnn2)c2ccccc21", "values": [{"measurement": "cytotoxicity at 10 µM", "result": -1.46, "unit": "%"}]}, {"smiles": "CC(C)N(C)S(=O)(=O)N(Cc1cccs1)CC1CCCO1", "note": "(stereo not given)", "values": [{"measurement": "cytotoxicity at 10 µM", "result": -53.7, "unit": "%"}]}, {"smiles": "Cc1cc(C(=O)NC(C)CC(=O)c2ccco2)[nH]n1", "note": "(stereo not given)", "values": [{"measurement": "cytotoxicity at 10 µM", "result": -8.17, "unit": "%"}]}, {"smiles": "CC(=O)N1CCC(NC(=O)c2cc(Cl)ccc2-n2cnnn2)CC1", "values": [{"measurement": "cytotoxicity at 10 µM", "result": 8.72, "unit": "%"}]}, {"smiles": "CCN(CC)c1ccc(CNC(=O)c2cnccn2)cn1", "values": [{"measurement": "cytotoxicity at 10 µM", "result": -104, "unit": "%"}]}, {"smiles": "COc1ccc(CNC(Cn2cncn2)c2ccccc2)cc1C", "note": "(stereo not given)", "values": [{"measurement": "cytotoxicity at 10 µM", "result": -4.33, "unit": "%"}]}, {"smiles": "CC(=O)Nc1ccc(CNCc2ccc(CS(C)(=O)=O)cc2)cc1", "values": [{"measurement": "cytotoxicity at 10 µM", "result": 4.67, "unit": "%"}]}, {"smiles": "Cc1nnc(NC(=O)NC2CCCc3c2cnn3CCO)s1", "note": "(stereo not given)", "values": [{"measurement": "cytotoxicity at 10 µM", "result": 6.66, "unit": "%"}]}, {"smiles": "O=C(CCNS(=O)(=O)c1ccccc1F)NCc1ccoc1", "values": [{"measurement": "cytotoxicity at 10 µM", "result": -16.5, "unit": "%"}]}, {"smiles": "Cc1ncc2c(n1)CN(Cc1nc(C)c(C)o1)CC2", "values": [{"measurement": "cytotoxicity at 10 µM", "result": -4.32, "unit": "%"}]}, {"smiles": "O=C(CCc1ccncc1)N1CCCC(N2CCNC2=O)C1", "note": "(stereo not given)", "values": [{"measurement": "cytotoxicity at 10 µM", "result": 2.71, "unit": "%"}]}, {"smiles": "CC(C)Cn1cnnc1C1CCCN1C(=O)c1ccc(F)cc1F", "note": "(stereo not given)", "values": [{"measurement": "cytotoxicity at 10 µM", "result": -2.01, "unit": "%"}]}, {"smiles": "CN(CC(=O)N(C)C1CCN(CC2CCOC2)CC1)c1ccccc1", "note": "(stereo not given)", "values": [{"measurement": "cytotoxicity at 10 µM", "result": -9.45, "unit": "%"}]}, {"smiles": "NC(=O)Cn1cc(NC(=O)NCC2CCN(c3ccccc3)C2)cn1", "note": "(stereo not given)", "values": [{"measurement": "cytotoxicity at 10 µM", "result": 1.95, "unit": "%"}]}, {"smiles": "CCCNC(=O)Nc1ccn(CCCOC)n1", "values": [{"measurement": "cytotoxicity at 10 µM", "result": -2.11, "unit": "%"}]}, {"smiles": "NS(=O)(=O)CC1CCCN1CCOc1ccccc1F", "note": "(stereo not given)", "values": [{"measurement": "cytotoxicity at 10 µM", "result": 3.98, "unit": "%"}]}, {"smiles": "Cc1nnc(NC(=O)NC(C)C(=O)NC2CCCC2)s1", "note": "(stereo not given)", "values": [{"measurement": "cytotoxicity at 10 µM", "result": -0.334, "unit": "%"}]}, {"smiles": "CCS(=O)(=O)NC(CCSC)C(=O)Nc1ccc(F)cc1", "note": "(stereo not given)", "values": [{"measurement": "cytotoxicity at 10 µM", "result": -6.6, "unit": "%"}]}, {"smiles": "CCc1ccc(NC(=O)c2ncc(C(N)=O)cc2Cl)cc1F", "values": [{"measurement": "cytotoxicity at 10 µM", "result": -9.86, "unit": "%"}]}, {"smiles": "CCOCCN1CCN(CC(O)c2ccc(F)cc2)CC1", "note": "(stereo not given)", "values": [{"measurement": "cytotoxicity at 10 µM", "result": -8.92, "unit": "%"}]}, {"smiles": "CCc1nc(CN2CCCC2C(=O)NC2CC2)cs1", "note": "(stereo not given)", "values": [{"measurement": "cytotoxicity at 10 µM", "result": -4.63, "unit": "%"}]}, {"smiles": "N#Cc1ccc(CN(CCF)Cc2cccc(F)c2)cc1", "values": [{"measurement": "cytotoxicity at 10 µM", "result": -4.11, "unit": "%"}]}, {"smiles": "COc1ccc(CN(C)CC(=O)c2ccc3[nH]c(=O)[nH]c3c2)cc1F", "values": [{"measurement": "cytotoxicity at 10 µM", "result": 8.51, "unit": "%"}]}, {"smiles": "CCn1c(CN(C)Cc2cnc(C)s2)nc2c(F)cccc21", "values": [{"measurement": "cytotoxicity at 10 µM", "result": -42, "unit": "%"}]}, {"smiles": "COc1ccccc1C(C)NC(=O)NCCC(=O)NC1CCCCC1", "note": "(stereo not given)", "values": [{"measurement": "cytotoxicity at 10 µM", "result": 0.0119, "unit": "%"}]}, {"smiles": "N#Cc1cc(F)c(NCCc2ccc(S(N)(=O)=O)cc2)c(F)c1", "values": [{"measurement": "cytotoxicity at 10 µM", "result": -53.9, "unit": "%"}]}, {"smiles": "CC(NC(=O)Cn1cccnc1=O)c1ccc(C(F)(F)F)cc1", "note": "(stereo not given)", "values": [{"measurement": "cytotoxicity at 10 µM", "result": 8.2, "unit": "%"}]}, {"smiles": "COc1cccc(CNC(CN2CCN(C)CC2)c2ccccc2)c1", "note": "(stereo not given)", "values": [{"measurement": "cytotoxicity at 10 µM", "result": 12.5, "unit": "%"}]}, {"smiles": "Cc1ccc(CC(=O)N2CCOC(c3nc(C)n[nH]3)C2)cn1", "note": "(stereo not given)", "values": [{"measurement": "cytotoxicity at 10 µM", "result": -3.28, "unit": "%"}]}, {"smiles": "Cc1cccc(COC[C@]23COC[C@H]2CN(c2ncccn2)C3)n1", "values": [{"measurement": "cytotoxicity at 10 µM", "result": -76.2, "unit": "%"}]}, {"smiles": "CC(=O)N1CCn2cc(CNC(=O)c3cccn3C)nc2C1", "values": [{"measurement": "cytotoxicity at 10 µM", "result": 1.88, "unit": "%"}]}, {"smiles": "CN(Cc1ccccn1)C1COC2(CCN(Cc3cccnc3)CC2)C1", "note": "(stereo not given)", "values": [{"measurement": "cytotoxicity at 10 µM", "result": -1.42, "unit": "%"}]}, {"smiles": "Cc1ccc(CN2CCCn3c(nc(Cn4cncn4)cc3=O)C2)s1", "values": [{"measurement": "cytotoxicity at 10 µM", "result": -1.6, "unit": "%"}]}]}
